Results published in ChEMBL document CHEMBL1629490, “Synthesis and anti-inflammatory evaluation of novel mono-carbonyl analogues of curcumin in LPS-stimulated RAW 264.7 macrophages” (Eur J Med Chem, 2010).
Calls of active or inactive are those of the source. No cut-off for these calls is given here.

test system: RAW264.7; experiment: Antiinflammatory activity in mouse RAW264.7 cells assessed as inhibition of LPS-induced IL-6 production after 2 hrs by ELISA; format: functional, cell-based; settings: RAW264.7, 2 h

| SMILES | IC50 [nM] |
| --- | --- |
| CCOc1ccc(Br)cc1/C=C/C(=O)/C=C/c1cc(Br)ccc1OCC | 3640 |
| CCN(CC)c1ccc(/C=C2\CC/C(=C\c3ccc(N(CC)CC)cc3)C2=O)cc1 | 1070 |

test system: RAW264.7; experiment: Antiinflammatory activity in mouse RAW264.7 cells assessed as inhibition of LPS-induced IL-6 production at 10 uM after 2 hrs by ELISA; format: functional; settings: not given
In short: (§1)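 RAW 264.7 cells were grown in DMEM with 10% heat-inactivated FBS and penicillin/streptomycin at 37 °C with 5% CO2, plated at 4.0 × 10^5/plate overnight, and pretreated for 2 h with compound at 10 µM (DMSO stock; vehicle control). LPS (0.5 µg/ml) was added for 22 h. TNF-α and IL-6 in the medium were measured by ELISA, normalized to cell protein, and expressed as % of LPS control. Values are mean ± SE of 3–5 independent experiments.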

| SMILES | inhibition |
| --- | --- |
| CCOc1ccc(Br)cc1/C=C1\CCC/C(=C\c2cc(Br)ccc2OCC)C1=O | Active |
| COc1cc(OC)c(OC)cc1/C=C1\CC/C(=C\c2cc(OC)c(OC)cc2OC)C1=O | Active |
| CCOc1ccc(Br)cc1/C=C/C(=O)/C=C/c1cc(Br)ccc1OCC | Active |
| Cc1cc(N(CCCl)CCCl)ccc1/C=C1\CCC/C(=C\c2ccc(N(CCCl)CCCl)cc2C)C1=O | Active |
| O=C1/C(=C/c2ccc(N3CCCCC3)cc2)CCC/C1=C\c1ccc(N2CCCCC2)cc1 | Active |
| COc1cc(OC)c(OC)cc1/C=C/C(=O)/C=C/c1cc(OC)c(OC)cc1OC | Active |
| CCOC(OCC)c1cccc(/C=C2\CC/C(=C\c3cccc(C(OCC)OCC)c3)C2=O)c1 | Active |
| COc1cccc(/C=C/C(=O)/C=C/c2cccc(OC)c2O)c1O | Active |
| O=C1/C(=C/c2ccc(C(F)(F)F)cc2C(F)(F)F)CCC/C1=C\c1ccc(C(F)(F)F)cc1C(F)(F)F | Active |
| COc1cccc(/C=C2\CC/C(=C\c3cccc(OC)c3O)C2=O)c1O | Active |
| COc1ccc(/C=C2\CC/C(=C\c3ccc(OC)cc3F)C2=O)c(F)c1 | Active |
| O=C1/C(=C/c2ccc(N3CCOCC3)cc2)CCC/C1=C\c1ccc(N2CCOCC2)cc1 | Active |
| CCN(CC)c1ccc(/C=C2\CCC/C(=C\c3ccc(N(CC)CC)cc3)C2=O)cc1 | Active |
| COc1ccc(F)c(/C=C2\CCC/C(=C\c3cc(OC)ccc3F)C2=O)c1 | Active |
| O=C1/C(=C/c2ccc(C(F)(F)F)cc2F)CCC/C1=C\c1ccc(C(F)(F)F)cc1F | Active |
| CCOc1ccc(Br)cc1/C=C1\CC/C(=C\c2cc(Br)ccc2OCC)C1=O | Active |
| O=C1/C(=C/c2ccc(C(F)(F)F)cc2F)CC/C1=C\c1ccc(C(F)(F)F)cc1F | Active |
| O=C1/C(=C/c2cccc(C(F)(F)F)c2F)CCC/C1=C\c1cccc(C(F)(F)F)c1F | Active |
| O=C1/C(=C/c2ccc(N3CCOCC3)cc2)CC/C1=C\c1ccc(N2CCOCC2)cc1 | Active |
| O=C1/C(=C/c2c(F)cccc2C(F)(F)F)CCC/C1=C\c1c(F)cccc1C(F)(F)F | Active |
| O=C1/C(=C/c2cccc(C(F)(F)F)c2F)CC/C1=C\c1cccc(C(F)(F)F)c1F | Active |
| O=C1/C(=C/c2ccc(N3CCCCC3)cc2)CC/C1=C\c1ccc(N2CCCCC2)cc1 | Active |
| O=C1/C(=C/c2c(F)cccc2C(F)(F)F)CC/C1=C\c1c(F)cccc1C(F)(F)F | Active |
| COc1cc(OC)c(OC)cc1/C=C1\CCC/C(=C\c2cc(OC)c(OC)cc2OC)C1=O | Active |

same assay, conditions: RAW264.7, 2 h

| SMILES | inhibition at 10 µM [%] |
| --- | --- |
| CCN(CC)c1ccc(/C=C/C(=O)/C=C/c2ccc(N(CC)CC)cc2)cc1 | 50 |
| O=C(/C=C/c1c(F)cccc1C(F)(F)F)/C=C/c1c(F)cccc1C(F)(F)F | 30 |
| CCN(CC)c1ccc(/C=C2\CC/C(=C\c3ccc(N(CC)CC)cc3)C2=O)cc1 | 92.7 |
| O=C(/C=C/c1ccc(N2CCOCC2)cc1)/C=C/c1ccc(N2CCOCC2)cc1 | 50 |
| Cc1cc(N(CCCl)CCCl)ccc1/C=C1\CC/C(=C\c2ccc(N(CCCl)CCCl)cc2C)C1=O | 30 |
| Cc1cc(N(CCCl)CCCl)ccc1/C=C/C(=O)/C=C/c1ccc(N(CCCl)CCCl)cc1C | 30 |
| COc1ccc(F)c(/C=C2\CC/C(=C\c3cc(OC)ccc3F)C2=O)c1 | 30 |
| O=C(/C=C/c1ccc(N2CCCCC2)cc1)/C=C/c1ccc(N2CCCCC2)cc1 | 50 |
| COc1ccc(/C=C/C(=O)/C=C/c2ccc(OC)cc2F)c(F)c1 | 51.1 |
| COc1cc(/C=C/C(=O)CC(=O)/C=C/c2ccc(O)c(OC)c2)ccc1O [CURCUMIN] | 75.7 |

test system: RAW264.7; experiment: Antiinflammatory activity in mouse RAW264.7 cells assessed as inhibition of LPS-induced IL-6 production at 1 to 20 uM after 2 hrs by ELISA; format: functional, cell-based; settings: not given
In short: (§2)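 Murine RAW 264.7 cells were plated at 4.0 × 10^6/plate overnight (37 °C, 5% CO2) and pretreated for 2 h with compound at 1, 2.5, 5.0, 10 and 20 µM. LPS at 0.5 µg/ml followed for 22 h. Media TNF-α and IL-6 were measured by ELISA, normalized to total cell-lysate protein, and given as % of LPS control. Values are mean ± SE of 3–5 independent experiments.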

| SMILES | inhibition |
| --- | --- |
| CCOc1ccc(Br)cc1/C=C/C(=O)/C=C/c1cc(Br)ccc1OCC | Dose-dependent effect |
| CCN(CC)c1ccc(/C=C2\CC/C(=C\c3ccc(N(CC)CC)cc3)C2=O)cc1 | Dose-dependent effect |

test system: RAW264.7; experiment: Antiinflammatory activity in mouse RAW264.7 cells assessed as inhibition of LPS-induced TNF alpha production at 10 uM after 2 hrs by ELISA; format: functional; settings: not given; in short: as §1

| SMILES | inhibition |
| --- | --- |
| CCN(CC)c1ccc(/C=C/C(=O)/C=C/c2ccc(N(CC)CC)cc2)cc1 | Active |
| O=C(/C=C/c1c(F)cccc1C(F)(F)F)/C=C/c1c(F)cccc1C(F)(F)F | Active |
| CCOc1ccc(Br)cc1/C=C1\CCC/C(=C\c2cc(Br)ccc2OCC)C1=O | Active |
| COc1cc(OC)c(OC)cc1/C=C1\CC/C(=C\c2cc(OC)c(OC)cc2OC)C1=O | Active |
| CCOc1ccc(Br)cc1/C=C/C(=O)/C=C/c1cc(Br)ccc1OCC | Active |
| Cc1cc(N(CCCl)CCCl)ccc1/C=C1\CCC/C(=C\c2ccc(N(CCCl)CCCl)cc2C)C1=O | Active |
| O=C1/C(=C/c2ccc(N3CCCCC3)cc2)CCC/C1=C\c1ccc(N2CCCCC2)cc1 | Active |
| CCOC(OCC)c1cccc(/C=C2\CC/C(=C\c3cccc(C(OCC)OCC)c3)C2=O)c1 | Active |
| COc1cccc(/C=C/C(=O)/C=C/c2cccc(OC)c2O)c1O | Active |
| Cc1cc(N(CCCl)CCCl)ccc1/C=C1\CC/C(=C\c2ccc(N(CCCl)CCCl)cc2C)C1=O | Active |
| COc1cccc(/C=C2\CC/C(=C\c3cccc(OC)c3O)C2=O)c1O | Active |
| O=C1/C(=C/c2ccc(N3CCOCC3)cc2)CCC/C1=C\c1ccc(N2CCOCC2)cc1 | Active |
| COc1ccc(F)c(/C=C2\CC/C(=C\c3cc(OC)ccc3F)C2=O)c1 | Active |
| CCN(CC)c1ccc(/C=C2\CCC/C(=C\c3ccc(N(CC)CC)cc3)C2=O)cc1 | Active |
| O=C(/C=C/c1ccc(N2CCCCC2)cc1)/C=C/c1ccc(N2CCCCC2)cc1 | Active |
| O=C1/C(=C/c2ccc(C(F)(F)F)cc2F)CCC/C1=C\c1ccc(C(F)(F)F)cc1F | Active |
| CCOc1ccc(Br)cc1/C=C1\CC/C(=C\c2cc(Br)ccc2OCC)C1=O | Active |
| O=C1/C(=C/c2ccc(C(F)(F)F)cc2F)CC/C1=C\c1ccc(C(F)(F)F)cc1F | Active |
| O=C1/C(=C/c2ccc(N3CCOCC3)cc2)CC/C1=C\c1ccc(N2CCOCC2)cc1 | Active |
| O=C1/C(=C/c2c(F)cccc2C(F)(F)F)CCC/C1=C\c1c(F)cccc1C(F)(F)F | Active |
| O=C1/C(=C/c2cccc(C(F)(F)F)c2F)CC/C1=C\c1cccc(C(F)(F)F)c1F | Active |
| COc1cc(OC)c(OC)cc1/C=C1\CCC/C(=C\c2cc(OC)c(OC)cc2OC)C1=O | Active |

same assay, conditions: RAW264.7, 2 h

| SMILES | inhibition at 10 µM [%] |
| --- | --- |
| COc1cc(OC)c(OC)cc1/C=C/C(=O)/C=C/c1cc(OC)c(OC)cc1OC | > 20 |
| CCN(CC)c1ccc(/C=C2\CC/C(=C\c3ccc(N(CC)CC)cc3)C2=O)cc1 | 67.5 |
| O=C(/C=C/c1ccc(N2CCOCC2)cc1)/C=C/c1ccc(N2CCOCC2)cc1 | > 20 |
| O=C1/C(=C/c2ccc(C(F)(F)F)cc2C(F)(F)F)CCC/C1=C\c1ccc(C(F)(F)F)cc1C(F)(F)F | 20 |
| COc1ccc(/C=C2\CC/C(=C\c3ccc(OC)cc3F)C2=O)c(F)c1 | 20 |
| Cc1cc(N(CCCl)CCCl)ccc1/C=C/C(=O)/C=C/c1ccc(N(CCCl)CCCl)cc1C | 20 |
| COc1ccc(F)c(/C=C2\CCC/C(=C\c3cc(OC)ccc3F)C2=O)c1 | 20 |
| COc1ccc(/C=C/C(=O)/C=C/c2ccc(OC)cc2F)c(F)c1 | 20 |
| COc1cc(/C=C/C(=O)CC(=O)/C=C/c2ccc(O)c(OC)c2)ccc1O [CURCUMIN] | 35.6 |
| O=C1/C(=C/c2cccc(C(F)(F)F)c2F)CCC/C1=C\c1cccc(C(F)(F)F)c1F | > 20 |
| O=C1/C(=C/c2ccc(N3CCCCC3)cc2)CC/C1=C\c1ccc(N2CCCCC2)cc1 | 20 |
| O=C1/C(=C/c2c(F)cccc2C(F)(F)F)CC/C1=C\c1c(F)cccc1C(F)(F)F | > 20 |

test system: RAW264.7; experiment: Cytotoxicity against mouse RAW264.7 cells; format: cell-based; settings: not given

| SMILES | Activity |
| --- | --- |
| CCOc1ccc(Br)cc1/C=C/C(=O)/C=C/c1cc(Br)ccc1OCC | Non-toxic |
| CCN(CC)c1ccc(/C=C2\CC/C(=C\c3ccc(N(CC)CC)cc3)C2=O)cc1 | Non-toxic |

test system: RAW264.7; experiment: Antiinflammatory activity in mouse RAW264.7 cells assessed as inhibition of LPS-induced TNF alpha production at 1 to 20 uM after 2 hrs by ELISA; format: functional, cell-based; settings: not given; in short: as §2

| SMILES | inhibition |
| --- | --- |
| CCOc1ccc(Br)cc1/C=C/C(=O)/C=C/c1cc(Br)ccc1OCC | Dose-dependent effect |
| CCN(CC)c1ccc(/C=C2\CC/C(=C\c3ccc(N(CC)CC)cc3)C2=O)cc1 | Dose-dependent effect |

test system: RAW264.7; experiment: Antiinflammatory activity in mouse RAW264.7 cells assessed as inhibition of LPS-induced TNF alpha production after 2 hrs by ELISA; format: functional, cell-based; settings: RAW264.7, 2 h

| SMILES | IC50 [µM] |
| --- | --- |
| CCOc1ccc(Br)cc1/C=C/C(=O)/C=C/c1cc(Br)ccc1OCC | 6.28 |
| CCN(CC)c1ccc(/C=C2\CC/C(=C\c3ccc(N(CC)CC)cc3)C2=O)cc1 | 16.4 |
